Activity calls are given as the source filed them. The rule behind the calls is not given here.
Tests used:
HepG2 [1] = assay: Cytotoxicity against human HepG2 cells by MTT assay; type: functional, cell-based
How it was run: (§1)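 Log-phase cells were diluted to 40,000–50,000 cells/mL in medium with 10% FBS, 2 mM glutamine and antibiotics (37 °C, 5% CO₂). They were seeded in 96-well plates and treated with a range of doses. MTT was added for 4 h, the formazan was dissolved in DMSO, and absorbance was read at 590 nm.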

K562 = assay: Cytotoxicity against human K562 cells by MTT assay; type: functional, cell-based; how it was run: as §1
A-375 = assay: Cytotoxicity against human A375 cells by MTT assay; type: functional, cell-based; how it was run: as §1
[2] = Cytotoxicity against human LO2 cells by MTT assay; type: cell-based; conditions: L02; how it was run: as §1
DU-145 = assay: Cytotoxicity against human DU145 cells by MTT assay; type: functional, cell-based
HepG2 [3] = assay: Effect on microtubule network in human HepG2 cells assessed as abnormal mitotic spindles at 1 uM after 24 hrs by propidium iodide-FITC-based staining method; type: cell-based
How it was run: (§2)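 HepG2 cells were treated with 1.0 μM for 24 h. They were washed in PBS, fixed in cold 4% PFA for 10 min and blocked for 1 h in 5% goat serum/0.3% Triton/PBS. Staining used monoclonal anti-α-tubulin overnight at 4 °C, then Alexa Fluor 488 anti-mouse IgG for 30 min at room temperature, with propidium iodide for DNA. Cells were imaged by fluorescence or confocal microscopy.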

[4] = Ratio of taxol IC50 to compound IC50 for mouse C26 cells by MTT assay; type: functional
MCF7 = assay: Cytotoxicity against human MCF7 cells by MTT assay; type: functional, cell-based
SK-OV-3 = assay: Cytotoxicity against human SKOV3 cells by MTT assay; type: functional, cell-based
HepG2 [5] = assay: Induction of microtubule polymerization in human HepG2 cells at 1 uM after 24 hrs by propidium iodide-FITC-based staining method
[6] = Cytotoxicity against human H460 cells by MTT assay; type: functional, cell-based; conditions: NCI-H460
Bel-7402 = assay: Cytotoxicity against human Bel7402 cells by MTT assay; type: functional, cell-based
[7] = Cytotoxicity against human ES2 cells by MTT assay; type: functional, cell-based; conditions: ES-2
[8] = Cytotoxicity against human MCF7/ADR cells by MTT assay; type: functional, cell-based; conditions: NCI/ADR-RES
[9] = Cytotoxicity against mouse C26 cells by MTT assay; type: functional, cell-based
SK-HEP1 = assay: Cytotoxicity against human SKHEP1 cells by MTT assay; type: functional, cell-based
A2780 = assay: Cytotoxicity against taxol-resistant human A2780 cells by MTT assay; type: functional, cell-based
HepG2 [10] = assay: Cell cycle arrest in human HepG2 cells assessed as accumulation at G2/M phase at after 24 hrs by flow cytometry; type: functional, cell-based
HCT-8 = assay: Cytotoxicity against taxol-resistant human HCT8 cells by MTT assay; type: functional, cell-based
HCT-15 = assay: Cytotoxicity against human HCT15 cells by MTT assay; type: functional, cell-based
HT-29 = assay: Cytotoxicity against human HT-29 cells by MTT assay; type: functional, cell-based
PC-3 = assay: Cytotoxicity against human PC3 cells by MTT assay; type: functional, cell-based
[11] = Cytotoxicity against human A2780S cells by MTT assay; type: functional, cell-based; conditions: A2780
HepG2 [12] = assay: Cell cycle arrest in human HepG2 cells assessed as accumulation at G2/M phase at 1 uM after 24 hrs by flow cytometry (reference value: 17.07 %); type: functional
HepG2 [13] = assay: Cell cycle arrest in human HepG2 cells assessed as accumulation at G2/M phase at 0.2 uM after 24 hrs by flow cytometry (reference value: 17.07 %); type: functional
NCI-H358 = assay: Cytotoxicity against human NCI-H358 cells by MTT assay; type: functional, cell-based
[14] = Cytotoxicity against human SPC-A1 cells by MTT assay; type: functional, cell-based; conditions: SPCA1
HepG2 [15] = assay: Effect on microtubule network in human HepG2 cells assessed as multiple tubulin bundles without chromosomes aligned at the metaphase plate with more dispersion of the chromosomes at 1 uM after 24 hrs by propidium iodide-FITC-based staining method; type: cell-based; how it was run: as §2

## COc1ccc(/C=C/C(=O)c2ccc(OC)c3c2OC(C)(C)C=C3)cc1OC(=O)c1ccc(Br)cc1
HepG2 [1]
  IC50: 680 nM
K562
  IC50: 1110 nM
A-375
  IC50: 420 nM
[2]
  IC50: 8400 nM

## COc1ccc(/C=C/C(=O)c2ccc(OC)c3c2OC(C)(C)C=C3)cc1OS(=O)(=O)Cc1ccccc1
HepG2 [1]
  IC50: > 10000 nM
K562
  IC50: > 10000 nM
A-375
  IC50: > 10000 nM
[2]
  IC50: > 10000 nM

## COc1ccc(/C=C/C(=O)c2ccc(OC)c3c2OC(C)(C)C=C3)cc1OC(=O)CCl
HepG2 [1]
  IC50: 120 nM
K562
  IC50: 400 nM
A-375
  IC50: 450 nM
[2]
  IC50: > 10000 nM

## COc1ccc(/C=C/C(=O)c2ccc(OC)c3c2OC(C)(C)C=C3)cc1OCCN1CCCCC1
HepG2 [1]
  IC50: 4400 nM
K562
  IC50: 2080 nM
A-375
  IC50: 3000 nM
[2]
  IC50: 9150 nM

## CCCCC(=O)Oc1cc(/C=C/C(=O)c2ccc(OC)c3c2OC(C)(C)C=C3)ccc1OC
DU-145
  IC50: 210 nM
HepG2 [3]
  Activity: Active
[4]
  Ratio IC50: 3
MCF7
  IC50: 250 nM
SK-OV-3
  IC50: 270 nM
HepG2 [1]
  IC50: 100 nM
HepG2 [5]
  Activity: Active
[6]
  IC50: 5450 nM
Bel-7402
  IC50: > 2000 nM
[7]
  IC50: 100 nM
[8]
  IC50: 170 nM
K562
  IC50: 240 nM
[9]
  IC50: 300 nM
SK-HEP1
  IC50: 600 nM
A2780
  IC50: 5920 nM
HepG2 [10]
  Activity: Dose-dependent effect
HCT-8
  IC50: 2300 nM
HCT-15
  IC50: 100 nM
A-375
  IC50: 220 nM
[2]
  IC50: > 10000 nM
HT-29
  IC50: 190 nM
PC-3
  IC50: 120 nM
[11]
  IC50: 330 nM
HepG2 [12]
  Activity: 69.18%
HepG2 [13]
  Activity: 53.47%
NCI-H358
  IC50: 90 nM
[14]
  IC50: 18100 nM
HepG2 [15]
  Activity: Active

## COc1ccc(/C=C/C(=O)c2ccc(OC)c3c2OC(C)(C)C=C3)cc1OC(=O)Cc1cccc(C(F)(F)F)c1
HepG2 [1]
  IC50: 570 nM
K562
  IC50: 290 nM
A-375
  IC50: 480 nM
[2]
  IC50: > 10000 nM

## COc1ccc(/C=C/C(=O)c2ccc(OC)c3c2OC(C)(C)C=C3)cc1OCCCN(C)C
HepG2 [1]
  IC50: 5550 nM
K562
  IC50: 2920 nM
A-375
  IC50: 4100 nM
[2]
  IC50: 8600 nM

## COc1ccc(/C=C/C(=O)c2ccc(OC)c3c2OC(C)(C)C=C3)cc1OCC=C(C)C
HepG2 [1]
  IC50: > 10000 nM
K562
  IC50: > 10000 nM
A-375
  IC50: > 10000 nM
[2]
  IC50: > 10000 nM

## COc1ccc(/C=C/C(=O)c2ccc(OC)c3c2OC(C)(C)C=C3)cc1OC(=O)C1CC1
HepG2 [1]
  IC50: 220 nM
K562
  IC50: 410 nM
A-375
  IC50: 380 nM
[2]
  IC50: > 10000 nM

## COc1ccc(/C=C/C(=O)c2ccc(OC)c3c2OC(C)(C)C=C3)cc1OC(=O)c1ccco1
HepG2 [1]
  IC50: 370 nM
K562
  IC50: 450 nM
A-375
  IC50: 680 nM
[2]
  IC50: > 10000 nM

## C=CC(=O)Oc1cc(/C=C/C(=O)c2ccc(OC)c3c2OC(C)(C)C=C3)ccc1OC
HepG2 [1]
  IC50: 160 nM
K562
  IC50: 300 nM
A-375
  IC50: 390 nM
[2]
  IC50: > 10000 nM

## COc1ccc(/C=C/C(=O)c2ccc(OC)c3c2OC(C)(C)C=C3)cc1OC(=O)CCCc1ccc(N(CCCl)CCCl)cc1
HepG2 [1]
  IC50: 700 nM
K562
  IC50: 470 nM
A-375
  IC50: 9200 nM
[2]
  IC50: > 10000 nM

## COc1ccc(/C=C/C(=O)c2ccc(OC)c3c2OC(C)(C)C=C3)cc1O
HepG2 [1]
  IC50: 450 nM
K562
  IC50: 630 nM
A-375
  IC50: 800 nM
[2]
  IC50: > 10000 nM

## COc1ccc(/C=C/C(=O)c2ccc(OC)c3c2OC(C)(C)C=C3)cc1OS(C)(=O)=O
HepG2 [1]
  IC50: 9180 nM
K562
  IC50: 9240 nM
A-375
  IC50: > 10000 nM
[2]
  IC50: > 10000 nM

## C=CCOc1cc(/C=C/C(=O)c2ccc(OC)c3c2OC(C)(C)C=C3)ccc1OC
HepG2 [1]
  IC50: > 10000 nM
K562
  IC50: > 10000 nM
A-375
  IC50: > 10000 nM
[2]
  IC50: > 20000 nM

## COc1ccc(/C=C/C(=O)Oc2cc(/C=C/C(=O)c3ccc(OC)c4c3OC(C)(C)C=C4)ccc2OC)cc1
HepG2 [1]
  IC50: 430 nM
K562
  IC50: 380 nM
A-375
  IC50: 2630 nM
[2]
  IC50: 18000 nM

## COc1ccc(/C=C/C(=O)c2ccc(OC)c3c2OC(C)(C)C=C3)cc1OS(=O)(=O)c1ccc(C)cc1
HepG2 [1]
  IC50: 3600 nM
K562
  IC50: 7850 nM
A-375
  IC50: 2400 nM
[2]
  IC50: > 10000 nM

## COc1ccc(/C=C/C(=O)c2ccc(OC)c3c2OC(C)(C)C=C3)cc1 [MILLEPACHINE]
A-375
  IC50: 3580 nM
[2]
  IC50: > 20000 nM

## C#CCOc1cc(/C=C/C(=O)c2ccc(OC)c3c2OC(C)(C)C=C3)ccc1OC
HepG2 [1]
  IC50: > 10000 nM
K562
  IC50: > 10000 nM
A-375
  IC50: > 10000 nM
[2]
  IC50: > 10000 nM

## COc1ccc(/C=C/C(=O)c2ccc(OC)c3c2OC(C)(C)C=C3)cc1OC(=O)C(C)C
HepG2 [1]
  IC50: 250 nM
K562
  IC50: 570 nM
A-375
  IC50: 310 nM
[2]
  IC50: > 10000 nM

## COc1ccc(/C=C/C(=O)c2ccc(OC)c3c2OC(C)(C)C=C3)cc1OC(=O)Cc1ccc(Cl)c(Cl)c1
HepG2 [1]
  IC50: 600 nM
K562
  IC50: 430 nM
A-375
  IC50: 700 nM
[2]
  IC50: > 10000 nM

## COc1ccc(/C=C/C(=O)c2ccc(OC)c3c2OC(C)(C)C=C3)cc1OCCN1CCCC1
HepG2 [1]
  IC50: > 10000 nM
K562
  IC50: 3050 nM
A-375
  IC50: 3810 nM
[2]
  IC50: 9500 nM

## COc1ccc(/C=C/C(=O)c2ccc(OC)c3c2OC(C)(C)C=C3)cc1OCCO
HepG2 [1]
  IC50: > 10000 nM
K562
  IC50: > 10000 nM
A-375
  IC50: 9600 nM
[2]
  IC50: > 10000 nM

## COc1ccc(/C=C/C(=O)c2ccc(OC)c3c2OC(C)(C)C=C3)cc1OCCN1CCOCC1
HepG2 [1]
  IC50: > 10000 nM
K562
  IC50: 8350 nM
A-375
  IC50: 8200 nM
[2]
  IC50: > 10000 nM

## COc1cc2c(c(OC)c1OC)-c1ccc(OC)c(=O)cc1[C@@H](NC(C)=O)CC2 [COLCHICINE]
DU-145
  IC50: 300 nM
MCF7
  IC50: 290 nM
SK-OV-3
  IC50: 120 nM
[6]
  IC50: 27000 nM
Bel-7402
  IC50: 1310 nM
[7]
  IC50: 90 nM
[8]
  IC50: 3120 nM
[9]
  IC50: 1720 nM
SK-HEP1
  IC50: 170 nM
A2780
  IC50: > 20000 nM
HCT-8
  IC50: 11800 nM
HCT-15
  IC50: 80 nM
HT-29
  IC50: 20 nM
PC-3
  IC50: 40 nM
[11]
  IC50: 20 nM
NCI-H358
  IC50: 20 nM
[14]
  IC50: 80000 nM

## COc1cccc(C(=O)Oc2cc(/C=C/C(=O)c3ccc(OC)c4c3OC(C)(C)C=C4)ccc2OC)c1
HepG2 [1]
  IC50: 870 nM
K562
  IC50: 790 nM
A-375
  IC50: 800 nM
[2]
  IC50: > 10000 nM
